Test results: ChEMBL document CHEMBL4145531, “Synthesis of novel Chlorin e6-curcumin conjugates as photosensitizers for photodynamic therapy against pancreatic carcinoma” (Eur J Med Chem, 2018); call rule not given here

What was measured:
[1] = Solubility of the compound in 2% DMSO/98% de-ionized water at 8.4 uM; type: physicochemical; settings: buffer
[2] = Dark toxicity in human MIAPaCa2 cells assessed as reduction in cell viability after 72 hrs by MTT assay; type: cell-based, MIA PaCa-2
Procedure, shortened: (§1)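 AsPC-1 cells were grown in RPMI-1640, and MIA PaCa-2 and PANC-1 in DMEM, each with 10% FBS and 1% penicillin/streptomycin. 5.0 x 10^3 cells were seeded and left overnight at 37 °C. They were exposed to 0-300 µM compound for 3h without laser irradiation, then held 72h in the dark at 37 °C, 5% CO₂. Viability was read by MTT.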

[3] = Dark toxicity in human PANC1 cells assessed as reduction in cell viability after 72 hrs by MTT assay; type: cell-based, PANC-1; procedure, shortened: as §1
[4] = Induction of singlet oxygen production in DMSO assessed as DPBF absorption intensity (reference value: 100%); type: functional
Procedure, shortened: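 DPBF (50 µM in DMSO) was mixed with 1 µM photosensitizer in the dark. Samples were irradiated at 660 nm, 50 mW, 2 J/cm² for 40 s. Singlet oxygen was read as the decay of normalized DPBF absorbance at 418 nm relative to a DPBF-only control.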

[5] = Selectivity index, ratio of IC50 for dark toxicity in human AsPC1 cells to IC50 for phototoxicity in human AsPC1 cells; type: cell-based; settings: read-out: Ratio IC50
Procedure, shortened: (§2)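 The ratio is the dark-toxicity IC50 over the phototoxicity IC50 in the same cell line, both from 72h MTT. The dark arm received no light. The photo arm was irradiated at 660 nm, 50 mW, 9 J/cm² after 3h compound exposure.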

[6] = Selectivity index, ratio of IC50 for dark toxicity in human PANC1 cells to IC50 for phototoxicity in human PANC1 cells; type: cell-based, PANC-1; settings: read-out: Ratio IC50; procedure, shortened: as §2
[7] = Drug uptake in human AsPC1 cells at 5 uM after 3 to 24 hrs by FACS analysis; type: ADME, cell-based; settings: aspc1, 5 µM
Procedure, shortened: (§3)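 AsPC-1 cells (2 x 10^5) were seeded and kept in the dark at 37 °C for 24h. They were then incubated with 5 µM compound for 30 min to 24h. Cells were harvested by trypsin, washed three times in PBS and resuspended in PBS. Uptake was read as mean fluorescence intensity by FACS.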

[8] = tested on: PANC-1; assay: Phototoxicity in human PANC1 cells assessed as reduction in cell viability preincubated for 3 hrs followed by 9 J/cm2 laser light irradiation and measured after 72 hrs by MTT assay; type: functional, cell-based; settings: PANC-1, light or radiation study
Procedure, shortened: (§4)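 Cells were seeded at 5.0 x 10^3 per well and incubated overnight at 37 °C. AsPC-1 was in RPMI-1640 and MIA PaCa-2/PANC-1 in DMEM, with 10% FBS. Cells took up compound for 3h, then received 660 nm laser light (50 mW, 9 J/cm²).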

[9] = Drug uptake in human AsPC1 cells at 5 uM by FACS analysis; type: ADME, cell-based; settings: aspc1, 5 µM, TDE = time-dependent effect; procedure, shortened: as §3
[10] = tested on: MIA PaCa-2; assay: Phototoxicity in human MIAPaCa2 cells assessed as reduction in cell viability preincubated for 3 hrs followed by 9 J/cm2 laser light irradiation and measured after 72 hrs by MTT assay; type: functional, cell-based; settings: MIA PaCa-2, light or radiation study; procedure, shortened: as §4
[11] = Selectivity index, ratio of IC50 for dark toxicity in human MIAPaCa2 cells to IC50 for phototoxicity in human MIAPaCa2 cells; type: cell-based, MIA PaCa-2; settings: read-out: Ratio IC50; procedure, shortened: as §2
[12] = Dark toxicity in human AsPC1 cells assessed as reduction in cell viability after 72 hrs by MTT assay; type: cell-based; procedure, shortened: as §1
[13] = tested on: ASPC1; assay: Phototoxicity in human AsPC1 cells assessed as reduction in cell viability preincubated for 3 hrs followed by 9 J/cm2 laser light irradiation and measured after 72 hrs by MTT assay; type: functional, cell-based; settings: ASPC1, light or radiation study; procedure, shortened: as §4
[14] = Solubility of the compound in 2% DMSO/98% de-ionized water at 8.7 uM; type: physicochemical; settings: buffer
[15] = Solubility of the compound in 2% DMSO/98% de-ionized water at 16 uM; type: physicochemical; settings: buffer

| Structure (SMILES) | solubility [1] | IC50 at 72 h [2] [µM] | IC50 at 72 h [3] [µM] | Activity [4] [%] | selectivity ratio [5] | selectivity ratio [6] | Drug uptake [7] | IC50 [8] [µM] | Drug uptake [9] | IC50 [10] [µM] | selectivity ratio [11] | IC50 at 72 h [12] [µM] | IC50 [13] [µM] | solubility [14] | solubility [15] |
| --- | --- | --- | --- | --- | --- | --- | --- | --- | --- | --- | --- | --- | --- | --- | --- |
| C=Cc1c(C)c2cc3nc(c(CC(=O)OC)c4[nH]c(cc5nc(cc1[nH]2)C(C)=C5CC)c(C)c4C(=O)NCCCCCCNC(=O)CCCC(=O)Oc1ccc(/C=C/C(=O)CC(=O)/C=C/c2ccc(O)c(OC)c2)cc1OC)C(CCC(=O)OC)C3C (stereo not drawn) | Soluble | 265 | > 300 | 10.1 | 28.3 | > 6.58 | Active | 45.6 | Tde | 47.3 | 5.6 | 285 | 10.1 |  |  |
| C=Cc1c(C)c2cc3nc(c(CC(=O)OC)c4[nH]c(cc5nc(cc1[nH]2)C(C)=C5CC)c(C)c4C(=O)NCCCNC(=O)CCCC(=O)Oc1ccc(/C=C/C(=O)CC(=O)/C=C/c2ccc(O)c(OC)c2)cc1OC)C(CCC(=O)OC)C3C (stereo not drawn) |  | 200 | > 300 | 7.39 | > 52.3 | > 65.5 | Active | 4.58 | Tde | 4.2 | 47.6 | > 300 | 5.74 | Soluble |  |
| C=Cc1c(C)c2cc3nc(c(CC(=O)O)c4[nH]c(cc5nc(cc1[nH]2)C(C)=C5CC)c(C)c4C(=O)O)C(CCC(=O)O)C3C (stereo not drawn) |  | 89 | 67 | 9.88 | 6.45 | 6.6 |  | 10.1 | Tde | 15.8 | 5.61 | 126 | 19.5 |  | Soluble |
